The list is not random: actives were taken first. Their share in the collection is about 4.7%.
MPTP inh = blocks calcium-induced mitochondrial swelling; isolated mouse mitochondria, Ca2+ swelling absorbance, 30 min; inhibition, % at 10 µM; 360,000 tested, 1.4% active; AID 602449;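 active means inhibition of 50% or more, scaled per plate between neutral and stimulator controls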;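 further: 0% = DMSO wells given calcium and 100% = 1 mM EGTA wells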
MT1-MMP act inh = blocks activation of human MT1-MMP; P50281; HT1080 RFP-PRO-GFP cells, GFP/RFP ratio fluorescence, overnight; percent of plate control window, DMSO zero; GFP/RFP ratio change, % at 20 µM; 360,000 tested, 0.061% active; AID 651647;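 active means GFP/RFP ratio change of at least 30% with cell ATP level not reduced by more than half and red fluorescence within 50% of control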
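Material: RFP-PRO-GFP reporter HT1080 cells. Dosing: single-point 20 µM compound, 1% DMSO. Controls: DMSO and RFP-L50D-GFP cell wells. Timing: cells overnight before dosing, compound overnight, 37 °C, 5% CO2. Measure: GFP/RFP fluorescence ratio.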
GRIN3A LBD mod = modulates the human NR3A ligand-binding domain; AID 1259313; 340,000 tested, 2.5% active; Tm shift relative to glycine control, % at 25 µM; NR3A LBD differential scanning fluorimetry, Tm shift; 0% = protein alone, 100% = glycine-bound protein;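 active means melting temperature shift of at least 10% of the positive control shift, at one fixed dose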
ADAM10 inh = inhibits human ADAM10. O14672. recombinant ADAM10, EDANS/DABCYL FRET peptide cleavage, 3 h. inhibition, % at 7 µM. 370,000 tested, 0.62% active. AID 720582;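 active means inhibition above a per-campaign cutoff equal to the mean of compounds falling between control-based bounds plus 3 SD, cut at about 20% in these data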;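 further: 0% = DMSO wells while the 100% control is not disclosed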
SKN-1 block = blocks SKN-1 activity in C. elegans; 360,000 tested, 0.49% active; inhibition, % at 21.8 µM; AID 624304; C. elegans VP596 Pgst-4::GFP/RFP ratio, acrylamide-induced, 24 h;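 active means interference check ratio from 0.5 to 1.5 plus GFP to RFP signal ratio inhibition reaching or exceeding a fixed threshold, cut at about 30% in these data, passing the limit was not always enough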
ADAM17 inh = ADAM17 inhibition, QFRET primary screen | P78536 | recombinant ADAM17, EDANS/DABCYL FRET peptide cleavage | inhibition, % at 6.95 µM | 370,000 tested, 0.83% active | AID 720648;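 active means inhibition above the mean of compounds lying between control limits plus 3 SD, set per campaign, cut at about 8.5% in these data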;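 further: 0% = DMSO-only wells as the low control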
Target sequence (P78536 215-824 limits assumed): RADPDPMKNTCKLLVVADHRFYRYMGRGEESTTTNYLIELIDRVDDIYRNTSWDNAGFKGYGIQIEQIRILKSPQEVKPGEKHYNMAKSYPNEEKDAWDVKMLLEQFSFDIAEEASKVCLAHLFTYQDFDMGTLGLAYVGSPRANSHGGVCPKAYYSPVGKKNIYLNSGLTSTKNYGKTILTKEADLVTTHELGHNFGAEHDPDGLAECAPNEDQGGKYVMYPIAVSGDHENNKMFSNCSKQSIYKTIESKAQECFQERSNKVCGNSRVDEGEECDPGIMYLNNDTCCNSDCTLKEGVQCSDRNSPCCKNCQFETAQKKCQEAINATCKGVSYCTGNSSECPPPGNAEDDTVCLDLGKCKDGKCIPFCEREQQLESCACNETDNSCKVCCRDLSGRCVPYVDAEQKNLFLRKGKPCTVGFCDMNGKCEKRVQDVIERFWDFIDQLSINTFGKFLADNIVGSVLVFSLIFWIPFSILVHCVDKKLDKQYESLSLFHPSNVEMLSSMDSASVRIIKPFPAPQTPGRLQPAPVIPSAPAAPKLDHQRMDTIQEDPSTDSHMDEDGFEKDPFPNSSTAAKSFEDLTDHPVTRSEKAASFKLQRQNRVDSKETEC
Starred values were filed as active, the others as inactive; i = inactive; x = no result shown.

SMILES	MPTP inh	MT1-MMP act inh	GRIN3A LBD mod	ADAM10 inh	SKN-1 block	ADAM17 inh
OCc1cn(-c2ccccc2)nc1-c1ccc(Br)cc1	0.9	-1.2	33.9*	16.8	10.6	7.2
N#CNC(=Nc1ccccc1)SCc1ccc(C(=O)O)cc1	0.6	0.9	0.7	-0.6	4.0	1.1
Cc1nc(Nc2ccc(S(N)(=O)=O)cc2)sc1-c1ccccc1	1.6	-5.7	16.4*	-47.9	7.1	-25.4
O=C(NCc1cccnc1)c1ccccc1Br	0.2	4.7	0.3	4.2	-3.2	-5.7
CCCCSc1nc2sc3c(c2c(=O)n1-c1ccc(C)cc1)CCN(C)C3	-1.8	-0.3	-5.8	-49.7	6.6	-17.3
CC(=O)OCC(=O)[C@@]1(O)[C@H](C)C[C@H]2[C@@H]3CCC4=CC(=O)C=C[C@]4(C)[C@@]3(F)[C@@H](O)C[C@@]21C	-2.4	-2.0	0.6	9.1	-28.5	3.5
CCOC(=O)C1=C[C@@H](C(C)C)N(S(=O)(=O)c2ccc(C)cc2)[C@H]1c1ccccc1F	1.3	-6.9	x	-1.2	9.7	0.7
COc1ccc2c(c1)OC[C@H]1[C@H]2N2C(=O)CN(Cc3ccc(F)cc3)C(=O)[C@@]2(C)[C@H]1c1ccccc1	-1.0	-0.1	-5.6	18.1	3.6	5.9
CCOC(=O)N1CCN(C(=O)CSc2nc3c([nH]c4ccccc43)c(=O)n2CCOC)CC1	-0.1	0.7	0.2	-13.2	-1.2	-4.7
COCCn1c(-c2ccc(C)cc2)nc2oc3cc(OC)ccc3c(=O)c2c1=O	1.2	3.1	-0.2	-14.3	3.7	-3.4
COc1cccc(OCCn2cccc2/C=C2/C(=N)N3OC(C)=CC3=NC2=O)c1	-0.3	1.8	-5.6	-2.2	2.1	-0.6
Cc1nnc(SCC(=O)Nc2ccccc2NC(=O)CSc2nnc(C)s2)s1	-0.9	1.4	-5.1	1.5	-29.0	-2.8
CCN(CC)c1ccc(C=C2C(=O)OC(c3ccccc3)OC2=O)cc1 (stereo not drawn)	-2.6	5.5	31.6*	-2.9	23.4	-0.3
O=C(CCS(=O)(=O)c1ccccc1)N(CCCN1CCOCC1)c1nc2c(F)cccc2s1	-0.8	4.0	1.8	6.9	5.8	1.9
Cn1cc(CNC(=O)c2cc(COc3ccc4c(c3)CCCC4)on2)cn1	1.3	2.2	0.4	4.0	-15.3	1.1
Cc1cc(NC(=O)c2ccc(S(=O)(=O)Nc3ccccc3)cc2)no1	1.4	-3.4	-4.3	-2.2	-2.1	0.2
Nc1ccc(-c2nc3c(Cl)cc(N)cc3[nH]2)cc1	-0.2	10.9	10.5*	i	-4.5	i
COC(=O)[C@]12C[C@H](CC(=O)NCC3CCCCC3)C(=O)N(Cc3ccc4c(c3)OCO4)C1=C[C@H](COCc1ccccc1)O[C@@H]2C	x	x	x	11.0	x	5.8
O=C(O)c1coc2ccccc12	x	x	0.4	x	x	x
COC(=O)c1[nH]c2ccccc2c1NC(=O)C(C)N1CCOCC1 (stereo not drawn)	-0.3	-3.7	3.0	-20.2	38.3*	-3.8
COc1ccccc1-c1cc(C(F)(F)F)n2ncc(S(=O)(=O)c3ccccc3)c2n1	2.1	-4.4	24.5*	-55.0	4.5	-11.3
C=CCOC(=O)C1=C[C@@H](c2coc3ccccc3c2=O)C[C@@H](OCCCCO)O1	0.9	-5.9	0.1	-6.1	13.7	-3.3
Cn1c(=NC(=O)c2ccc(S(=O)(=O)N3CCCc4ccccc43)cc2)sc2cc(S(C)(=O)=O)ccc21	3.1	6.0	-1.7	-1.1	4.6	-5.0
CCOC(=O)/C(C#N)=C/c1c(Oc2cc(C)cc(C)c2)nc2ccccn2c1=O	1.6	-0.7	14.8*	-12.8	6.1	-4.2
S=C(Nc1ccc(Cl)c(Cl)c1)NC1CCN(Cc2ccccc2)CC1	47.9	4.4	7.4	19.8*	11.0	3.7
SMILES	MPTP inh	MT1-MMP act inh	GRIN3A LBD mod	ADAM10 inh	SKN-1 block	ADAM17 inh
Cc1ccc(/C=C/C(=O)NC(=S)N2CCN(C)CC2)cc1	-1.0	2.6	-1.0	4.2	2.3	-1.3
CCc1ccc([C@H]2[C@@H]3C(=O)C[C@@H]4C(=O)N(C)C(=O)[C@@H]4[C@@H]3CN2S(=O)(=O)c2ccc(C)cc2)cc1	-1.2	1.8	x	11.7	-1.3	2.8
CCOC(=O)c1cnc2ccc(OCC)cc2c1NCc1ccccc1	10.9	-17.7	15.4*	-99.5	7.0	-26.1
COc1cccc(C(=O)N2N=C(c3ccccn3)CC2(O)C(F)(F)F)c1 (stereo not drawn)	1.0	3.7	-3.3	5.5	5.0	2.2
Cc1cc(C(=O)CSc2nnc(C3COc4ccccc4O3)n2C)c(C)n1-c1ccc(F)cc1 (stereo not drawn)	-1.1	-2.6	3.1	-0.6	47.7*	2.3
CCOc1ccc(-n2c(SCC(=O)Nc3ccc(Br)cc3)nc3n[nH]c(C)c3c2=N)cc1	6.0	-2.5	18.6*	-9.1	9.9	-3.3
O=[N+]([O-])c1cccc(-c2c(-c3ccccc3)ncc3cc(F)ccc23)c1	0.9	-1.1	-0.2	5.5	37.1*	0.6
O=C1NCCN1Cc1ccc(F)cc1	-0.3	3.5	2.2	-10.8	-3.9	-3.5
CC(C)(C)OC(=O)N1CCC[C@H]1C(=O)N/N=C/c1cccc2cccnc12	0.7	-2.1	13.9*	-10.2	-15.9	-7.0
O=C(CCC(NC(=O)OCc1ccccc1)C(=O)OCc1ccccc1)NCC(=O)OCc1ccccc1 (stereo not drawn)	-0.1	0.5	11.9*	7.1	5.2	7.1
CC(=O)c1c(C)[nH]c(C(=O)NNC(=O)c2ccc(C)cc2)c1C	-0.8	1.6	3.6	-1.3	2.6	2.3
Cc1n[nH]c(=S)n1/N=C/c1ccccc1OCc1ccc(Cl)cc1Cl	1.8	-0.4	15.5*	-5.2	-0.5	-5.6
COc1cc(C2Nc3ccccc3NC3=C2C(=O)CC(C)(C)C3)cc(OC)c1OC (stereo not drawn)	-0.1	0.3	1.4	9.4	12.6	2.4
O=C(N/N=C/c1c(O)ccc2ccccc12)Nc1ccccc1	x	x	39.4*	-11.8	x	-2.6
Cc1ccc(S(=O)(=O)Nc2nc(C)c(C(=O)Nc3ccccc3)s2)cc1	1.9	2.7	-9.6	-1.3	3.2	4.2
COc1ccccc1N1CCN(CCCNC(=O)Nc2ccccc2C)CC1	2.7	-1.9	1.4	-1.9	10.2	-7.4
COc1ccc2nc(NC(=O)c3ccccc3O)sc2c1	2.0	3.7	9.8	-73.5	22.9	-29.4
CCOC(=O)CSc1ncc(-c2ccccc2)nn1	-1.1	1.5	37.3*	-3.5	-11.6	-4.9
O=C(/C=C\Nc1cccc(F)c1)c1cccs1	5.6	-2.0	-1.3	-9.8	69.1*	0.1
CCCCC(CCC(=O)Nc1ccn(-c2ccccc2)n1)C(=O)O (stereo not drawn)	-1.4	10.5	2.0	2.0	-18.3	0.8
CCOC(=O)N1CCN(C(=O)c2ccc(OCC)c(OCC)c2)CC1	1.3	4.4	10.2*	8.5	12.0	-0.3
O=C(NCc1ccc(F)cc1)c1cccc(NC2=NC3CS(=O)(=O)CC3S2)c1 (stereo not drawn)	0.8	3.5	-1.6	-8.4	-3.2	-0.7

Bioassay records deposited in PubChem by several laboratories.
